Reference: ChEMBL document CHEMBL5108008, “Drug screening approach against mycobacterial fatty acyl-AMP ligase FAAL32 renews the interest of the salicylanilide pharmacophore in the fight against tuberculosis” (Bioorg Med Chem, 2022)
Converted amounts (≈) assume the structure as drawn. Counter-ions that a name gives are not always drawn.

Assays:
[1] = system: Mycobacterium tuberculosis; assay: Antimicrobial activity against Mycobacterium tuberculosis H37Rv incubated for 24 hrs and measured by MTT assay; format: functional
In short: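 Pellicle-grown Mtb bacilli were vortexed with glass beads, clumps removed by slow spin, and set to A600 0.1 in 7H9/0.2% glycerol. 2 µL compound in DMSO (1 mM, or 2-fold serial dilutions) went into 100 µL broth with 100 µL bacteria. Plates ran 6 d at 37 °C, then MTT (1 mg/mL) for 24 h, SDS solubilisation and A570. MIC was the lowest concentration inhibiting growth versus the untreated control.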

[2] = target: T1, Long-chain-fatty-acid--AMP ligase FadD32 (Mycobacterium tuberculosis (strain ATCC 25618 / H37Rv), UniProt O53580); assay: Inhibition of Mycobacterium tuberculosis FAAL32 using AMPC12 as substrate incubated for 50 mins and measured by spectrophotometric assay
T1 sequence (O53580 whole entry): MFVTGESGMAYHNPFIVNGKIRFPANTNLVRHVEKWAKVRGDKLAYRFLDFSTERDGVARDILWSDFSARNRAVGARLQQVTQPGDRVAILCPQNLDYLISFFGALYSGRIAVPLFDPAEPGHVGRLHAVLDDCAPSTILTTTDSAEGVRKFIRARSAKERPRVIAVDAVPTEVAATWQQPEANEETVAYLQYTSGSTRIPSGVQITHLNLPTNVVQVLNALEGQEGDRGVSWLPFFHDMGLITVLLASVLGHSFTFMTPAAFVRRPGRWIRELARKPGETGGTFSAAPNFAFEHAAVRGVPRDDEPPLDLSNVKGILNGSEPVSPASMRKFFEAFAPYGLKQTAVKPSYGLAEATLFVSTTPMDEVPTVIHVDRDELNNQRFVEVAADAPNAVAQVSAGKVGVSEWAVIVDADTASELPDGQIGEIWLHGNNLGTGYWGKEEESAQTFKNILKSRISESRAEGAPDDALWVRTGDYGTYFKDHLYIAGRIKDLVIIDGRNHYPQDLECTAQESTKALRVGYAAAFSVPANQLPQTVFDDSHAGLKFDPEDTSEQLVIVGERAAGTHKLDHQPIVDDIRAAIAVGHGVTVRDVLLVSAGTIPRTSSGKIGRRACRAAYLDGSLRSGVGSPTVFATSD
In short: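 Purified Mtb FAAL32 was run with lauric acid and ATP in HEPES pH 7.5, MgCl2, DTT and detergent. Pyrophosphatase coupling converted released PPi to Pi, read after 50 min as A630 with a phosphate colour reagent against a Pi calibration curve. Compounds (final 0.5–66 µM, DMSO) were added before the enzyme. IC50 came from a sigmoidal fit of percent inhibition.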

[3] = target: T2, Long-chain-fatty-acid--AMP ligase FadD32 (Mycobacterium tuberculosis (strain ATCC 25618 / H37Rv)) (UniProt O53580); assay: Binding affinity to Mycobacterium tuberculosis FAAL32 assessed as change in melting temperature at 5 uM by NanoDSF assay
T2 sequence (whole entry): T1 sequence (O53580 whole entry)
In short: (§1)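 nanoDSF used 0.5 µM purified FAAL32 with ligand at 0.5–10 µM in 50 mM HEPES pH 7.5, 500 mM NaCl, 5% DMSO. Samples sat 5 min at RT, then were heated 20–70 °C at 1 °C/min. Tm came from the F350/F330 fluorescence ratio; the DMSO-only protein was the reference.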

[4] = target: T2, Long-chain-fatty-acid--AMP ligase FadD32 (Mycobacterium tuberculosis (strain ATCC 25618 / H37Rv)); assay: Binding affinity to Mycobacterium tuberculosis FAAL32 assessed as change in melting temperature at 2.5 uM by NanoDSF assay; in short: as §1

CCCCC(CC)CNC(=N)NC(=N)NCCCCCCNC(=N)NC(=N)NCC(CC)CCCC (stereo unspecified) [ALEXIDINE DIHYDROCHLORIDE] was tested, and the MIC [1] was > 1 µM.

O=C(O)c1cn(C2CC2)c2cc(N3CCNCC3)c(F)cc2c1=O [CIPROFLOXACIN] showed an MIC [1] of 1.25 µM (≈ 0.414 µg/mL).

Cc1cc(C(C#N)c2ccc(Cl)cc2)c(Cl)cc1NC(=O)c1cc(I)cc(I)c1O (stereo unspecified) [CLOSANTEL] was tested, and the MIC [1] was 0.08 µM (≈ 0.053 µg/mL), the IC50 [2] was 7.7 µM and the ΔTm [3] was 2.7 °C.

For Oc1c(Cl)cc(Cl)c(Cl)c1Cc1c(O)c(Cl)cc(Cl)c1Cl [HEXACHLOROPHENE], the MIC [1] was 0.08 µM (≈ 0.0326 µg/mL).

Molecule NNC(=O)c1ccncc1 [ISONIAZID] has an MIC [1] of 0.6 µM (≈ 0.0823 µg/mL).

For Clc1ccc(COC(Cn2ccnc2)c2ccc(Cl)cc2Cl)c(Cl)c1 (stereo unspecified) [MICONAZOLE], the MIC [1] was > 1 µM.

In the case of CC(C)(O)c1ccccc1CC[C@@H](SCC1(CC(=O)O)CC1)c1cccc(/C=C/c2ccc3ccc(Cl)cc3n2)c1 [MONTELUKAST], the MIC [1] is reported as > 1 µM.

O=C(Nc1ccc([N+](=O)[O-])cc1Cl)c1cc(Cl)ccc1O [NICLOSAMIDE] was tested, and the MIC [1] was < 0.4 µM.

In the case of CC(=O)Oc1ccccc1C(=O)Nc1ncc([N+](=O)[O-])s1 [NITAZOXANIDE], the MIC [1] is reported as 10 µM (≈ 3.07 µg/mL).

In the case of O=C(Nc1cc(Cl)cc(Cl)c1O)c1c(O)c(Cl)cc(Cl)c1Cl [OXYCLOZANIDE], the MIC [1] is reported as 0.32 µM (≈ 0.128 µg/mL).

O=C(Nc1ccc(Oc2ccc(Cl)cc2)c(Cl)c1)c1cc(I)cc(I)c1O [RAFOXANIDE] was tested, and the MIC [1] was 0.08 µM (≈ 0.0501 µg/mL) and the ΔTm [4] was 2.7 °C.

In the case of CCCCCCCCCCCCCCCC[N+](C)(C)CCN(Cc1ccc(OC)cc1)c1ncccn1 [THONZONIUM BROMIDE], the MIC [1] is reported as > 1 µM.

In the case of VERTEPORFIN, the MIC [1] is reported as > 1 µM.
